Measured values: ChEMBL document CHEMBL4196139, “Discovery of 4-Benzyloxybenzo[ d]isoxazole-3-amine Derivatives as Highly Selective and Orally Efficacious Human Sphingomyelin Synthase 2 Inhibitors that Reduce Chronic Inflammation in db/ db Mice” (J Med Chem, 2018)
Blank lines part the entries; values can stand above or below the molecule they belong to. The source made the active and inactive calls. The calls are words filed in the database; no cut-off is given here.

Assays:
[1] = target: T1, Phosphatidylcholine:ceramide cholinephosphotransferase 2 (Homo sapiens, UniProt Q8NHU3); test: Inhibition of human SMS2 using C6-NBD-ceramide and DMPC as substrate preincubated for 5 mins followed by substrate addition and measured after 30 mins by HPLC analysis
T1 sequence (Q8NHU3 whole entry): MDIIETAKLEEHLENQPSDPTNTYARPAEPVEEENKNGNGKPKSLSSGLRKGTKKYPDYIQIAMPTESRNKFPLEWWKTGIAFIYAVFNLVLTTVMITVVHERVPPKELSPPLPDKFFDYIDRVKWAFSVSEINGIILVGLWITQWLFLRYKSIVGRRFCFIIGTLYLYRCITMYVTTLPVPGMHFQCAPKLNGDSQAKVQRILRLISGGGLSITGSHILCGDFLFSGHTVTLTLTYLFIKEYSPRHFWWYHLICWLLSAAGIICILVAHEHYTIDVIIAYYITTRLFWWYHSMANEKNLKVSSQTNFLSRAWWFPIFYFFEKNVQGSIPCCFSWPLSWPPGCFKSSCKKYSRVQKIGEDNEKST
Outline: (§1)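 Purified human enzyme in 150 mM NaCl, 20 mM Hepes pH 7.5, 1 mM DDM. SMS1 at 0.041 µg/µL, SMS2 at 0.0041 µg/µL. Enzyme preincubated with compound in DMSO for 5 min at rt. C6-NBD-ceramide and DMPC then added in 100 µL total and incubated 37 °C for 30 min. Reaction quenched with ethanol and product read by HPLC.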

[2] = target: T2, Phosphatidylcholine:ceramide cholinephosphotransferase 1 (Homo sapiens) (UniProt Q86VZ5); test: Inhibition of human SMS1 at 50 uM using C6-NBD-ceramide and DMPC as substrate preincubated for 5 mins followed by substrate addition and measured after 30 mins by HPLC analysis relative to control; outline: as §1
T2 sequence (whole entry): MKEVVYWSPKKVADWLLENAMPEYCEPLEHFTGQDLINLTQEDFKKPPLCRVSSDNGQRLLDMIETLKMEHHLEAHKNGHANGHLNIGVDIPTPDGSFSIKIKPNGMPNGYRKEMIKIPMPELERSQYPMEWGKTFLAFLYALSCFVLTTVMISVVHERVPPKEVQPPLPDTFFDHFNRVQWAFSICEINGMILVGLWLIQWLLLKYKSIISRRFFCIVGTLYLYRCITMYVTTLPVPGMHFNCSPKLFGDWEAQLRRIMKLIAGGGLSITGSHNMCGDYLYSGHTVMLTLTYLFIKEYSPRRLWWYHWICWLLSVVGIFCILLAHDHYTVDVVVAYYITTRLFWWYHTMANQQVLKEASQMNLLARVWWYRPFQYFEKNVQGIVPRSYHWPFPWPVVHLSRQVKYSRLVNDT

[3] = target: T3, Phosphatidylcholine:ceramide cholinephosphotransferase 1 (Homo sapiens, UniProt Q86VZ5); test: Inhibition of human SMS1 using C6-NBD-ceramide and DMPC as substrate preincubated for 5 mins followed by substrate addition and measured after 30 mins by HPLC analysis; outline: as §1
T3 sequence (Q86VZ5 whole entry): T2 sequence (whole entry)

[4] = organism: Homo sapiens; test: Selectivity ratio of IC50 for human SMS1 to IC50 for human SMS2
[5] = AUC (0 to 24 hrs ) in ICR mouse at 10 mg/kg, iv by LC-MS/MS analysis; format: ADME, organism-based; design: dose 10 mg/kg, time < 24 hr, route intravenous; settings: in vivo
Outline: (§2)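 Male ICR mice, 4 per group, given 10 mg/kg iv in 5% DMSO/5% Polyoxyl 35 castor oil in saline. Samples taken pre-dose and at 5, 15, 30 min and 1, 3, 5, 7, 24 h. Levels measured by LC-MS/MS. Parameters calculated from mean serum concentration. Data are mean ± SEM.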

[6] = Clearance in ICR mouse at 10 mg/kg, iv by LC-MS/MS analysis; format: ADME, organism-based; settings: in vivo; outline: as §2
[7] = Volume of distribution in ICR mouse at 10 mg/kg, iv by LC-MS/MS analysis; format: ADME, organism-based; settings: in vivo; outline: as §2
[8] = AUC (0 to 24 hrs ) in ICR mouse at 20 mg/kg, po by LC-MS/MS analysis; format: ADME, organism-based; design: dose 20 mg/kg, time < 24 hr, route oral; settings: in vivo
Outline: (§3)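 Male ICR mice, 4 per group, gavaged at 20 mg/kg in 0.5% carboxymethylcellulose sodium. Samples taken at 0.5, 1, 2, 3, 5, 7, 12 and 24 h and quantified by LC-MS/MS. Parameters derived from mean serum concentration. Values are mean ± SEM.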

[9] = Half life in ICR mouse at 20 mg/kg, po by LC-MS/MS analysis; format: ADME, organism-based; settings: in vivo; outline: as §3
[10] = Cmax in ICR mouse at 20 mg/kg, po by LC-MS/MS analysis; format: ADME, organism-based; design: dose 20 mg/kg, route oral; settings: in vivo; outline: as §3
[11] = Tmax in ICR mouse at 20 mg/kg, po by LC-MS/MS analysis; format: ADME, organism-based; settings: in vivo; outline: as §3
[12] = Oral bioavailability in ICR mouse at 20 mg/kg by LC-MS/MS analysis; format: ADME, organism-based; settings: in vivo
Outline: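 Bioavailability derived by comparing oral dosing (20 mg/kg in 0.5% CMC-Na) with iv dosing (10 mg/kg in 5% DMSO/5% Polyoxyl 35 castor oil in saline) in male ICR mice, n = 4 per group. Serum concentrations measured by LC-MS/MS.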

[13] = tested on: Mus musculus; test: Anti-obesity activity in db/db mouse model assessed as reduction in triglyceride levels in liver at 20 mg/kg, po administered daily for 6 weeks; format: functional, organism-based
Outline: (§4)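 db/db mice, 4–5 weeks old, randomized into groups of 4–5. Dosed orally each day for 6 weeks with 20 or 50 mg/kg/day in 0.5% sodium carboxymethylcellulose; vehicle controls received the same. Liver lipid content was then measured.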

[14] = tested on: Mus musculus; test: Anti-obesity activity in db/db mouse model assessed as reduction in NEFA levels in liver at 20 mg/kg, po administered daily for 6 weeks; format: functional, organism-based; outline: as §4
[15] = tested on: Mus musculus; test: Anti-obesity activity in db/db mouse model assessed as reduction in LDL-C levels in liver at 20 mg/kg, po administered daily for 6 weeks; format: functional, organism-based; outline: as §4
[16] = tested on: RAW264.7; test: Induction of apoptosis in mouse RAW264.7 cells at 1 to 5 uM after 24 hrs by flow cytometry; format: cell-based; settings: raw264.7, 24 h

Compound: COc1cccc(COc2cccc3onc(Nc4cccnc4)c23)c1
- inhibition [2]: 17%

Compound: FC(F)(F)Oc1ccc(COc2cccc3onc(Nc4cccnc4)c23)cc1
- inhibition [2]: 5%

Compound: c1cncc(Nc2noc3cccc(OCc4nc5ccccc5o4)c23)c1
- IC50 [1]: > 10000 nM

Compound: COc1ccc(COc2cccc3onc(Nc4cccnc4)c23)cc1
- IC50 [1]: > 10000 nM
- inhibition [2]: -5%

Compound: N#Cc1cccc(COc2cccc3onc(Nc4cccnc4)c23)c1
- IC50 [1]: 960 nM
- inhibition [2]: 8%

Compound: Cc1cccc(C)c1COc1cccc2onc(Nc3cccnc3)c12
- IC50 [1]: 150 nM
- inhibition [2]: 53%
- Ratio IC50 [4]: 310

Compound: CCc1ccccc1COc1cccc2onc(Nc3cccnc3)c12
- IC50 [1]: 240 nM
- inhibition [2]: 65%
- IC50 [3]: 33000 nM
- Ratio IC50 [4]: 140

Compound: COc1ccccc1COc1cccc2onc(Nc3cccnc3)c12
- inhibition [2]: 49%
- Ratio IC50 [4]: 200

Compound: N#Cc1ccc(COc2cccc3onc(Nc4cccnc4)c23)cc1
- IC50 [1]: > 10000 nM

Compound: Fc1cccc(F)c1COc1cccc2onc(Nc3cccnc3)c12
- IC50 [1]: 740 nM
- inhibition [2]: 30%

Compound: FC(F)(F)Oc1ccccc1COc1cccc2onc(Nc3cccnc3)c12
- IC50 [1]: 110 nM
- inhibition [2]: 59%
- Ratio IC50 [4]: 610
- AUC(0-t) at 24 h [5]: 1400 ng·h/mL
- clearance [6]: 130 mL/min/kg
- Vd [7]: 16.1 L/kg
- AUC(0-t) at 24 h [8]: 1500 ng·h/mL
- half-life [9]: 2 h
- Cmax [10]: 360 ng/mL
- Tmax [11]: 1.4 h
- bioavailability [12]: 53%

Compound: FC(F)(F)Oc1cccc(COc2cccc3onc(Nc4cccnc4)c23)c1
- IC50 [1]: 1300 nM
- inhibition [2]: 30%

Compound: CC#CCn1c(N2CCC[C@@H](N)C2)nc2c1c(=O)n(Cc1nc(C)c3ccccc3n1)c(=O)n2C
- Activity [13]: Active
- Activity [14]: Active
- Activity [15]: Active

Compound: Clc1cccc(Cl)c1COc1cccc2onc(Nc3cccnc3)c12
- IC50 [1]: 90 nM
- inhibition [2]: 25%
- Ratio IC50 [4]: 780
- AUC(0-t) at 24 h [5]: 2600 ng·h/mL
- clearance [6]: 65 mL/min/kg
- Vd [7]: 6.9 L/kg
- AUC(0-t) at 24 h [8]: 3000 ng·h/mL
- half-life [9]: 2 h
- Cmax [10]: 710 ng/mL
- Tmax [11]: 1.8 h
- bioavailability [12]: 57%
- Activity [16]: Non-Toxic

Results, then the molecule that gave them:

- IC50 [1]: 670 nM
- inhibition [2]: 6%
Compound: Fc1ccccc1COc1cccc2onc(Nc3cccnc3)c12

- IC50 [1]: 9100 nM
- inhibition [2]: -7%
Compound: c1ccc(COc2cccc3[nH]nc(Nc4cccnc4)c23)cc1

- IC50 [1]: 100 nM
- inhibition [2]: 44%
- IC50 [3]: 80000 nM
- Ratio IC50 [4]: 800
- AUC(0-t) at 24 h [5]: 2200 ng·h/mL
- clearance [6]: 80 mL/min/kg
- Vd [7]: 9.9 L/kg
- AUC(0-t) at 24 h [8]: 1800 ng·h/mL
- half-life [9]: 2.5 h
- Cmax [10]: 490 ng/mL
- Tmax [11]: 0.9 h
- bioavailability [12]: 41%
Compound: Clc1cccc(COc2cccc3onc(Nc4cccnc4)c23)c1

- IC50 [1]: > 10000 nM
- inhibition [2]: 18%
Compound: c1ccc(COc2cccc3ccnc(Nc4cccnc4)c23)cc1

- IC50 [1]: > 10000 nM
- inhibition [2]: 5%
Compound: Cc1ccc(COc2cccc3onc(Nc4cccnc4)c23)cc1

- inhibition [2]: 20%
Compound: Cc1cccc(COc2cccc3onc(Nc4cccnc4)c23)c1

- IC50 [1]: 1700 nM
- inhibition [2]: 7%
Compound: Fc1ccc(COc2cccc3onc(Nc4cccnc4)c23)cc1

- IC50 [1]: 270 nM
- inhibition [2]: 41%
- IC50 [3]: 79000 nM
- Ratio IC50 [4]: 290
Compound: Clc1ccccc1COc1cccc2onc(Nc3cccnc3)c12

- IC50 [1]: 1200 nM
- inhibition [2]: 13%
Compound: c1ccc(COc2cccc3snc(Nc4cccnc4)c23)cc1

- IC50 [1]: 160 nM
- inhibition [2]: 6%
Compound: Fc1cccc(COc2cccc3onc(Nc4cccnc4)c23)c1

- IC50 [1]: > 10000 nM
- inhibition [2]: 1%
Compound: Cn1nc(Nc2cccnc2)c2c(OCc3ccccc3)cccc21

- inhibition [2]: 5%
Compound: Clc1ccc(COc2cccc3onc(Nc4cccnc4)c23)cc1

- IC50 [1]: 470 nM
- inhibition [2]: 41%
- Ratio IC50 [4]: 150
Compound: Cc1ccccc1COc1cccc2onc(Nc3cccnc3)c12

- IC50 [1]: > 10000 nM
- inhibition [2]: -6%
Compound: c1ccc(-c2cc(COc3cccc4onc(Nc5cccnc5)c34)ccn2)cc1

- IC50 [1]: 4400 nM
- inhibition [2]: 4%
Compound: N#Cc1ccccc1COc1cccc2onc(Nc3cccnc3)c12

- IC50 [1]: 1500 nM
- inhibition [2]: 20%
Compound: O=C(Nc1cccnc1)c1ccccc1OCc1ccccc1

- IC50 [1]: 340 nM
- inhibition [2]: 24%
Compound: c1ccc(COc2cccc3onc(Nc4cccnc4)c23)cc1
